≈ marks a conversion by molar mass, not a printed value. Calls of active or inactive are those of the source. The rule behind the calls is not given here.
What was measured:
Klebsiella pneumoniae [1] = test: Antibacterial activity against extended-spectrum beta-lactamase-positive Klebsiella pneumoniae ATCC 700603 after 18 hrs by agar dilution method; type: functional; conditions: Klebsiella pneumoniae, 700603, 18 h
Providencia rettgeri = test: Antibacterial activity against Providencia rettgeri ATCC 31052 after 18 hrs by agar dilution method; type: functional; conditions: ATCC 31052, 18 h
HeLa = test: Cytotoxicity against human HeLa cells after 48 hrs by SRB assay; type: functional, cell-based
Summary of the method: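 HeLa human cervical carcinoma cells obtained from ATCC. Cytotoxicity was read by sulforhodamine B staining following an earlier published protocol, with doxorubicin hydrochloride as positive control. Values are reported as IC50.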

Klebsiella pneumoniae [2] = test: Antibacterial activity against extended-spectrum beta-lactamase-positive Klebsiella pneumoniae 12-8 after 18 hrs by agar dilution method; type: functional; conditions: 12-8, 18 h
Morganella morganii = test: Antibacterial activity against Morganella morganii ATCC 25830 after 18 hrs by agar dilution method; type: functional; conditions: ATCC 25830, 18 h
Candida albicans = test: Antifungal activity against Candida albicans ATCC 10231 after 18 hrs by agar dilution method; type: functional; conditions: ATCC 10231, 18 h
Pseudomonas aeruginosa [3] = test: Antibacterial activity against Pseudomonas aeruginosa ATCC 27853 after 18 hrs by agar dilution method; type: functional; conditions: ATCC 27853, 18 h
Citrobacter freundii = test: Antibacterial activity against Citrobacter freundii ATCC 43864 after 18 hrs by agar dilution method; type: functional; conditions: ATCC 43864, 18 h
Proteus vulgaris = test: Antibacterial activity against Proteus vulgaris ATCC 29905 after 18 hrs by agar dilution method; type: functional; conditions: ATCC 29905, 18 h
Staphylococcus aureus [4] = test: Antibacterial activity against methicillin-resistant Staphylococcus aureus ATCC 33591 after 18 hrs by agar dilution method; type: functional; conditions: for MIC: ATCC 33591, 18 h
Enterococcus faecalis [5] = test: Antibacterial activity against vancomycin-resistant Enterococcus faecalis ATCC 51299 after 18 hrs by agar dilution method; type: functional; conditions: for MIC: ATCC 51299, 18 h
Enterococcus faecium [6] = test: Antibacterial activity against vancomycin-resistant Enterococcus faecium ATCC 700221 after 18 hrs by agar dilution method; type: functional; conditions: for MIC: ATCC 700221, 18 h
Escherichia coli [7] = test: Antibacterial activity against extended-spectrum beta-lactamase-negative Escherichia coli ATCC 25922 after 18 hrs by agar dilution method; type: functional; conditions: ATCC 25922, 18 h
[8] = tested on: Mycobacterium tuberculosis; test: Antibacterial activity against Mycobacterium tuberculosis H37Rv […] by agar dilution method; type: functional
Escherichia coli [9] = test: Antibacterial activity against extended-spectrum beta-lactamase-positive Escherichia coli 12-15 after 18 hrs by agar dilution method; type: functional; conditions: 12-15, 18 h
Staphylococcus aureus [10] = test: Antibacterial activity against methicillin-resistant Staphylococcus aureus 12-33 after 18 hrs by agar dilution method; type: functional; conditions: for MIC: 12-33, 18 h
[11] = tested on: Staphylococcus epidermidis; test: Antibacterial activity against methicillin-resistant Staphylococcus epidermidis 12-8 after 18 hrs by agar dilution method; type: functional; conditions: for MIC: 12-8, 18 h
Pseudomonas aeruginosa [12] = test: Antibacterial activity against Pseudomonas aeruginosa 12-16 after 18 hrs by agar dilution method; type: functional; conditions: 12-16, 18 h
Pseudomonas aeruginosa [13] = test: Antibacterial activity against Pseudomonas aeruginosa PAO1 after 18 hrs by agar dilution method; type: functional; conditions: PAO1, 18 h
[14] = tested on: Mycobacterium tuberculosis; test: Antibacterial activity against Mycobacterium tuberculosis isolate FJ05060 […] by agar dilution method; type: functional
[15] = tested on: Mycobacterium tuberculosis; test: Antibacterial activity against Mycobacterium tuberculosis isolate FJ05349 […] by agar dilution method; type: functional
[16] = tested on: Acinetobacter calcoaceticus; test: Antibacterial activity against Acinetobacter calcoaceticus ATCC 19606 after 18 hrs by agar dilution method; type: functional; conditions: ATCC 19606, 18 h
Klebsiella pneumoniae [17] = test: Antibacterial activity against extended-spectrum beta-lactamase-negative Klebsiella pneumoniae 12-4 after 18 hrs by agar dilution method; type: functional; conditions: 12-4, 18 h
Klebsiella pneumoniae [18] = test: Antibacterial activity against NDM-1 positive Klebsiella pneumoniae ATCC BAA-2146 after 18 hrs by agar dilution method; type: functional; conditions: ATCC BAA-2146, 18 h
Serratia marcescens = test: Antibacterial activity against Serratia marcescens ATCC 21074 after 18 hrs by agar dilution method; type: functional; conditions: ATCC 21074, 18 h
Proteus mirabilis = test: Antibacterial activity against Proteus mirabilis 12-6 after 18 hrs by agar dilution method; type: functional; conditions: 12-6, 18 h
Klebsiella aerogenes = test: Antibacterial activity against Enterobacter aerogenes ATCC 13048 after 18 hrs by agar dilution method; type: functional; conditions: ATCC 13048, 18 h
Klebsiella pneumoniae [19] = test: Antibacterial activity against extended-spectrum beta-lactamase-negative Klebsiella pneumoniae 7 after 18 hrs by agar dilution method; type: functional; conditions: Klebsiella pneumoniae, 7, 18 h
Escherichia coli [20] = test: Antibacterial activity against extended-spectrum beta-lactamase-negative Escherichia coli 12-14 after 18 hrs by agar dilution method; type: functional; conditions: 12-14, 18 h
Enterococcus faecalis [21] = test: Antibacterial activity against vancomycin-resistant Enterococcus faecalis 09-9 after 18 hrs by agar dilution method; type: functional; conditions: for MIC: 09-9, 18 h
[22] = tested on: Stenotrophomonas maltophilia; test: Antibacterial activity against Stenotrophomonas maltophilia ATCC 13636 after 18 hrs by agar dilution method; type: functional; conditions: ATCC 13636, 18 h
Enterococcus faecium [23] = test: Antibacterial activity against vancomycin-resistant Enterococcus faecium 12-1 after 18 hrs by agar dilution method; type: functional; conditions: for MIC: 12-1, 18 h
Escherichia coli [24] = test: Antibacterial activity against extended-spectrum beta-lactamase-negative Escherichia coli 1515 after 18 hrs by agar dilution method; type: functional; conditions: Escherichia coli, 1515, 18 h
Enterobacter cloacae = test: Antibacterial activity against Enterobacter cloacae ATCC 43560 after 18 hrs by agar dilution method; type: functional; conditions: ATCC 43560, 18 h

Compound | MIC (Klebsiella pneumoniae [1]) [µg/mL] | MIC (Providencia rettgeri) [µg/mL] | IC50 (HeLa) [µM] | MIC (Klebsiella pneumoniae [2]) [µg/mL] | MIC (Morganella morganii) [µg/mL] | MIC (Candida albicans) [µg/mL] | MIC (Pseudomonas aeruginosa [3]) [µg/mL] | MIC (Citrobacter freundii) [µg/mL] | MIC (Proteus vulgaris) [µg/mL] | MIC (Escherichia coli [7]) [µg/mL] | MIC (Escherichia coli [9]) [µg/mL] | MIC (Pseudomonas aeruginosa [12]) [µg/mL] | MIC (Pseudomonas aeruginosa [13]) [µg/mL] | MIC [16] [µg/mL] | MIC (Klebsiella pneumoniae [17]) [µg/mL] | MIC (Klebsiella pneumoniae [18]) [µg/mL] | MIC (Serratia marcescens) [µg/mL] | MIC (Proteus mirabilis) [µg/mL] | MIC (Klebsiella aerogenes) [µg/mL] | MIC (Klebsiella pneumoniae [19]) [µg/mL] | further results
CNC(=N)NCCC/C=C/CCC[C@H](C)C[C@H](C)[C@H]1OC(=O)[C@H](C)[C@H](O)/C=C/[C@H](C)[C@H](O)C[C@H](O)[C@H](C)[C@@H](O)CC[C@H](C)[C@H](O)C[C@]2(O)O[C@H](C[C@@H](OC(=O)CC(=O)O)C[C@H](O)C[C@@H](O)[C@H](C)[C@H](O)/C=C/C=C/[C@@H]1C)C[C@H](O)[C@H]2O | > 64 | > 64 | 3 to 9 | > 64 | > 64 | 8 to 32 (≈ 7 to 28 µM) | > 64 | > 64 | > 64 | > 64 | > 64 | > 64 | > 64 | > 64 | > 64 | > 64 | > 64 | > 64 | > 64 | > 64 | MIC (Staphylococcus aureus [4]): 4 to 32 µg/mL (≈ 3.5 to 28 µM); MIC (Enterococcus faecalis [5]): 64 µg/mL (≈ 56 µM); MIC (Enterococcus faecium [6]): 64 µg/mL (≈ 56 µM); MIC [8]: 4 µg/mL (≈ 3.5 µM); MIC (Staphylococcus aureus [10]): 4 to 32 µg/mL (≈ 3.5 to 28 µM); MIC [11]: 4 to 32 µg/mL (≈ 3.5 to 28 µM); MIC [14]: 4 to 16 µg/mL (≈ 3.5 to 14 µM); MIC [15]: 4 to 16 µg/mL (≈ 3.5 to 14 µM); MIC (Escherichia coli [20]): > 64 µg/mL; MIC (Enterococcus faecalis [21]): 64 µg/mL (≈ 56 µM); MIC [22]: > 64 µg/mL; MIC (Enterococcus faecium [23]): 64 µg/mL (≈ 56 µM); MIC (Escherichia coli [24]): > 64 µg/mL; MIC (Enterobacter cloacae): > 64 µg/mL
CNC(=N)NCCC/C=C/CCC[C@H](C)C[C@H](C)[C@H]1OC(=O)[C@H](C)[C@H](O)/C=C/[C@H](C)[C@H](O)C[C@H](O)[C@H](C)[C@@H](O)CC[C@H](C)[C@H](O)C[C@]2(OC)O[C@H](C[C@@H](OC(=O)CC(=O)O)C[C@H](O)C[C@@H](O)[C@H](C)[C@H](O)/C=C/C=C/[C@@H]1C)C[C@H](O)[C@H]2O | > 64 | > 64 | 3 to 9 | > 64 | > 64 | 8 to 32 (≈ 6.92 to 27.7 µM) | > 64 | > 64 | > 64 | > 64 | > 64 | > 64 | > 64 | > 64 | > 64 | > 64 | > 64 | > 64 | > 64 | > 64 | Activity (Staphylococcus aureus [4]): Active; Activity (Enterococcus faecalis [5]): Active; Activity (Enterococcus faecium [6]): Active; Activity (Staphylococcus aureus [10]): Active; Activity [11]: Active; MIC (Escherichia coli [20]): > 64 µg/mL; Activity (Enterococcus faecalis [21]): Active; MIC [22]: > 64 µg/mL; Activity (Enterococcus faecium [23]): Active; MIC (Escherichia coli [24]): > 64 µg/mL; MIC (Enterobacter cloacae): > 64 µg/mL
CNC(=N)NCCC/C=C/CCC[C@H](C)C[C@H](C)[C@H]1OC(=O)[C@H](C)[C@H](O)/C=C/[C@H](C)[C@H](O)C[C@H](O)[C@H](C)[C@@H](O)CC[C@H](C)[C@H](OC(=O)CC(=O)O)C[C@]2(O)O[C@H](C[C@@H](OC(=O)CC(=O)O)C[C@H](O)C[C@@H](O)[C@H](C)[C@H](O)/C=C/C=C/[C@@H]1C)C[C@H](O)[C@H]2O | > 64 | > 64 | 3 to 9 | > 64 | > 64 | 8 to 32 (≈ 6.51 to 26 µM) | > 64 | > 64 | > 64 | > 64 | > 64 | > 64 | > 64 | > 64 | > 64 | > 64 | > 64 | > 64 | > 64 | > 64 | Activity (Staphylococcus aureus [4]): Active; Activity (Enterococcus faecalis [5]): Active; Activity (Enterococcus faecium [6]): Active; Activity (Staphylococcus aureus [10]): Active; Activity [11]: Active; MIC (Escherichia coli [20]): > 64 µg/mL; Activity (Enterococcus faecalis [21]): Active; MIC [22]: > 64 µg/mL; Activity (Enterococcus faecium [23]): Active; MIC (Escherichia coli [24]): > 64 µg/mL; MIC (Enterobacter cloacae): > 64 µg/mL
CNC(=N)NCCC/C=C/CCC[C@H](C)C[C@H](C)[C@H]1OC(=O)[C@H](C)[C@H](O)/C=C/[C@H](C)[C@H](O)C[C@H](O)[C@H](C)[C@@H](O)CC[C@H](C)[C@H](O)C[C@]2(O)O[C@H](C[C@@H](O)C[C@H](OC(=O)CC(=O)O)C[C@@H](O)[C@H](C)[C@H](O)/C=C/C=C/[C@@H]1C)C[C@H](O)[C@H]2O | > 64 | > 64 | 3 to 9 | > 64 | > 64 | 8 to 32 (≈ 7 to 28 µM) | > 64 | > 64 | > 64 | > 64 | > 64 | > 64 | > 64 | > 64 | > 64 | > 64 | > 64 | > 64 | > 64 | > 64 | MIC (Staphylococcus aureus [4]): 4 to 32 µg/mL (≈ 3.5 to 28 µM); MIC (Enterococcus faecalis [5]): 64 µg/mL (≈ 56 µM); MIC (Enterococcus faecium [6]): 64 µg/mL (≈ 56 µM); MIC [8]: 4 µg/mL (≈ 3.5 µM); MIC (Staphylococcus aureus [10]): 4 to 32 µg/mL (≈ 3.5 to 28 µM); MIC [11]: 4 to 32 µg/mL (≈ 3.5 to 28 µM); MIC [14]: 4 to 16 µg/mL (≈ 3.5 to 14 µM); MIC [15]: 4 to 16 µg/mL (≈ 3.5 to 14 µM); MIC (Escherichia coli [20]): > 64 µg/mL; MIC (Enterococcus faecalis [21]): 64 µg/mL (≈ 56 µM); MIC [22]: > 64 µg/mL; MIC (Enterococcus faecium [23]): 64 µg/mL (≈ 56 µM); MIC (Escherichia coli [24]): > 64 µg/mL; MIC (Enterobacter cloacae): > 64 µg/mL

— ChEMBL document CHEMBL4130613, “Identification and Proposed Relative and Absolute Configurations of Niphimycins C-E from the Marine-Derived Streptomyces sp. IMB7-145 by Genomic Analysis” (J Nat Prod, 2018)
